# Bioassay records as filed in PubChem BioAssay.
# Shown are actives, neighbours in structure and some others; about 1.9% of the full set was active somewhere.
# Rpn11 block – blocks the human proteasome subunit Rpn11; inhibition, % at 20 µM; O00487; 360,000 tested, 0.59% active; human 26S proteasome, Ub4-pepOG fluorescence polarization; 20S core pre-blocked with epoxomicin;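 active means inhibition at 20 µM, scaled to each plate's controls, above about 33%, limit read from the data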
# ABHD5 PLIN5 PPI – blocks binding of human ABHD5 to perilipin-5; Split G. princeps luciferase complementation, luminescence, 4 h; 360,000 tested, 0.78% active; AID 602281; inhibition, % at 4 µM;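 active means inhibition above the mean inhibition across every tested compound plus 3 SD, cut at about 22% in these data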;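 further: 0% = DMSO only wells and the 100% control is not disclosed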
# Rin1 Abl inh – blocks binding of human Rin1 to Abl; P00519+Q13671; TR-FRET Rin1/Abl binding, biochemical; inhibition, % at 7.35 µM; 360,000 tested, 0.4% active; in the data active means inhibition above about 5%, passing the limit was not always enough
# Target sequence (P00519 whole entry, looked up): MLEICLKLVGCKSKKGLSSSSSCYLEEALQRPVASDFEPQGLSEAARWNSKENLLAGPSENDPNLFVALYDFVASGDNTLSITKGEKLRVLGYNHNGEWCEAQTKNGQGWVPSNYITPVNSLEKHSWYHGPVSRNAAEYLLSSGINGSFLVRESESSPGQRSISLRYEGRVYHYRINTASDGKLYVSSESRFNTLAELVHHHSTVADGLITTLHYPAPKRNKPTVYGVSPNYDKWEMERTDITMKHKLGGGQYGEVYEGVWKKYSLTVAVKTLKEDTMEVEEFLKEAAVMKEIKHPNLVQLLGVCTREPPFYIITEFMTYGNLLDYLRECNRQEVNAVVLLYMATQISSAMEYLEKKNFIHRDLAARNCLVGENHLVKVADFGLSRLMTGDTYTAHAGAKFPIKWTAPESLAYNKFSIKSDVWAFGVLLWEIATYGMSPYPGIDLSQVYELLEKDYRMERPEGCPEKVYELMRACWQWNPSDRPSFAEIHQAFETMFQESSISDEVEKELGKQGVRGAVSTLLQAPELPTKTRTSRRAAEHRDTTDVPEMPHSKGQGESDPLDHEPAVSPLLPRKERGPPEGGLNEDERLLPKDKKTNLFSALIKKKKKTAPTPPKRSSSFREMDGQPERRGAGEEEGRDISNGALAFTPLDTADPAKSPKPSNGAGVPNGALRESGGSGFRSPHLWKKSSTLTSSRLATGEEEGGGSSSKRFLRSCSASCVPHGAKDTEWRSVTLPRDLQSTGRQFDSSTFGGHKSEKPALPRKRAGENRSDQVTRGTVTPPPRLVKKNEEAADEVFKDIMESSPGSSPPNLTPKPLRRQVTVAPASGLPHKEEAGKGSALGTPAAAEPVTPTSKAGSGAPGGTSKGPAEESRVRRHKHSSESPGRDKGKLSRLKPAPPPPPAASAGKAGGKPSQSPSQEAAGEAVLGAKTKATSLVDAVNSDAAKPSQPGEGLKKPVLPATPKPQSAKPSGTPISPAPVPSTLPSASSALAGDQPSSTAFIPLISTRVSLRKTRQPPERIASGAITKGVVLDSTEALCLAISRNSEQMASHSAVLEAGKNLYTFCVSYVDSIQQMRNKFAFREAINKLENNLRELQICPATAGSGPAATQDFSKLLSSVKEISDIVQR
# Target sequence (Q13671 whole entry, looked up): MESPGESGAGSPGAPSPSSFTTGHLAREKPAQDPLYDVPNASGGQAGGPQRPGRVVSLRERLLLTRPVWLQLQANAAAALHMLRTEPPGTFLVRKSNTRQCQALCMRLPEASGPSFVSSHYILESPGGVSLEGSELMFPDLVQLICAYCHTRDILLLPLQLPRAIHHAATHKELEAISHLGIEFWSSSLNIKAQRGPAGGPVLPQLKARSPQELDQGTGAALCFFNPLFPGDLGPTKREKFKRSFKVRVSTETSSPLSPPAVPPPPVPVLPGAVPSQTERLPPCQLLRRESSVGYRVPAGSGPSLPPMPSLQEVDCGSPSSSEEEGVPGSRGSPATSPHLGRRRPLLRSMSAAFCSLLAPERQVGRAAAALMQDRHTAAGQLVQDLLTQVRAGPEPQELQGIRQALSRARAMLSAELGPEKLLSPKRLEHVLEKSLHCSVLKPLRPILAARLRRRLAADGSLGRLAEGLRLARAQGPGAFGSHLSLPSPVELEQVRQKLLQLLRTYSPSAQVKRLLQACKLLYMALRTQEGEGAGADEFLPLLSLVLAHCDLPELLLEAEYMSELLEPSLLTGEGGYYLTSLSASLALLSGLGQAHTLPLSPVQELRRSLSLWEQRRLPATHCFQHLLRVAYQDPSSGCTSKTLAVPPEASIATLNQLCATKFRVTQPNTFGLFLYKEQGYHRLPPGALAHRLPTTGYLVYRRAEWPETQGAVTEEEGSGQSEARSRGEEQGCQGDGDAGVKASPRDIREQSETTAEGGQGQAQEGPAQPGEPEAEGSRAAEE
# NadD block – blocks S. aureus nicotinate mononucleotide adenylyltransferase. 360,000 tested, 0.78% active. purified NadD enzyme, colorimetric absorbance read-out. inhibition, % at 20 µM; in the data active means inhibition above about 26%
# XiGFP reactiv – X-chromosome reactivation activator. XiGFP mouse fibroblasts, % GFP-positive cells imaging, 3 d; cells co-treated with 5-aza-dC sensitizer; scaled so ellipticine positive control = 100%. activation, % at 7.58 µM. 360,000 tested, 0.055% active;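 active means mean normalized replicate activation at least 10% and every replicate at or above 10%; inconclusive means only one of the two criteria met; inactive means mean below 10% and not all replicates reach 10%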;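 further: 0% = median of on-plate neutral control wells and 100% = ellipticine 6 µM median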
#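 System: XiGFP fibroblasts, SV40-immortalized. Medium: DMEM plus 5-aza-dC sensitizer. Doses: single point. Timing: 3 d treatment, 15 min room-temperature fixation. Control set: ellipticine 6 µM.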
# * hit, by the source's call; ? = inconclusive; nt = no result shown.
SMILES,Rpn11 block,ABHD5 PLIN5 PPI,Rin1 Abl inh,NadD block,XiGFP reactiv
CCS(=O)(=O)Nc1ccc2c(c1)C(=O)N(C)[C@@H]1CC[C@@H](CC(=O)Nc3ccccc3)O[C@@H]1CO2,nt,nt,nt,nt,0.6
CC(=C\c1ccccc1)/C=C1/SC(=O)N(CCCC(=O)Nc2ccc(C(=O)O)cc2)C1=O,-3.2,8.1,2.9,4.9,0.1
CCCCC1=CC2=C(c3ccco3)C(=O)C(C)(OC(=O)c3ccc(OC)cc3)C(=O)C2=CN1Cc1ccco1 (stereo not drawn),-57.2,17.0,-9.6,36.6*,nt
CCS(=O)(=O)Nc1ccc2c(c1)C(=O)N(C)C[C@@H](OC)[C@@H](C)CN(Cc1ccccn1)[C@@H](C)CO2,nt,nt,nt,nt,0.1
Cc1cc(O)c2c(c1O)C(=O)[C@]13C(=C2O)C(=O)[C@@H]2[C@@H](O)[C@H]1[C@@H]1[C@H](O)[C@H]3C(=O)C3=C(O)c4c(O)cc(C)c(O)c4C(=O)[C@]312,48.7*,-2.0,12.2,31.7*,nt
COc1cccc(C2C(C#N)=C(N)Oc3cc(C)n(Cc4ccco4)c(=O)c32)c1 (stereo not drawn),33.6,22.3*,0.3,14.6,nt
COCCNC(=O)C1=C(N)C(C(=O)Nc2ccc(C)c(S(=O)(=O)N3CCCCC3)c2)SC1=Nc1ccc(C)cc1C (stereo not drawn),-1.4,1.1,3.6,49.6*,nt
Fc1ccccc1-c1nnc2c3ccccc3nc(N3CCOCC3)n12,-5.8,-1.0,5.7*,3.0,nt
COc1ccc2c3c([nH]c2c1)[C@@H](CO)N(C(=O)Nc1ccc(F)cc1)CC31CCN(S(=O)(=O)c2cccc(F)c2)CC1,nt,nt,nt,nt,0.3
Cc1ccc2[nH]c(O)c(N=NC(=O)c3ccc(NS(=O)(=O)c4cccs4)cc3)c2c1,1.7,-4.6,-3.0,42.9*,-0.2
COc1ccc(C#Cc2ccc3c(c2)[C@@H]2[C@@H](CCN2C(=O)C2CC2)[C@@H](CO)N3)cc1,nt,nt,nt,nt,0.0
O=C(N=Nc1c(O)[nH]c2ccc(F)cc12)c1ccc(NS(=O)(=O)c2cccs2)cc1,-4.0,-1.1,0.9,39.4*,0.1
Cc1cc(-c2ccccc2)nc2cc(C(=O)NCc3ccco3)nn12,-12.8,22.7*,-3.6,-1.8,0.1
C#CCCC(=O)c1ccccc1/C=[N+](\[O-])c1ccccc1,64.2*,-3.2,2.2,19.8,0.0
C=CCN1C(=O)C(O)(CC(=O)c2ccc(-n3cccc3)cc2)c2ccccc21 (stereo not drawn),0.6,6.4,1.5,27.1*,nt
Cc1ccc(C(=O)NCc2ccccn2)cc1NC1=NC2CS(=O)(=O)CC2S1 (stereo not drawn),1.5,2.4,3.1,7.3,22.4*
Cc1cc(N=Nc2ccccc2)c(NCC(O)C(O)C(O)CO)cc1C (stereo not drawn),-4.5,22.0*,-8.3,-3.4,0.1
CCN(CC(=O)NC(C)(C)C)Cc1nc2c(Br)cc(Br)cc2c(=O)[nH]1,7.6,1.3,-8.9,-5.2,2.2
C[C@@H]1CCCCO[C@H](CN(C)C(=O)c2ccncc2)[C@@H](C)CN([C@H](C)CO)C(=O)c2cc(NC(=O)C3CCCCC3)ccc2O1,nt,nt,nt,nt,-0.8
CC(=O)Nc1ccc2c(c1)nc1n2CCOC1,-5.8,2.2,-2.3,-4.6,nt
Cc1cccc2c(N=Nc3ccc(S(=O)(=O)Nc4ccc(Cl)cc4)cc3[N+](=O)[O-])c(O)[nH]c12,3.1,9.2,0.0,33.1*,-0.1
COc1cc(/C=C2\SC(=S)N(NC(=O)c3ccc(O)c(OC)c3)C2=O)ccc1O,nt,4.3,-4.1,1.7,0.1
C#CCOCCOCCOCCNc1nc(N2CCN(C(=O)CCCCCCCCCCNC(=O)[C@H](CO)n3cc(CCCSC)nn3)CC2)nc(N2CCN(C(=O)CCCCCCCCCCNC(=O)[C@H](CO)n3cc(CCCSC)nn3)CC2)n1,-1.7,8.8,9.5,6.3,-0.2
Cc1cccc(NC(=O)CN2C(=O)S/C(=C\c3ccc(O)c([N+](=O)[O-])c3)C2=O)c1,-2.3,0.5,-0.9,14.5,0.3
c1ccc(-c2cnn3c(-c4ccccc4)c(-c4ccccc4)nc3n2)cc1,12.5,6.7,-0.2,17.3,98.9*
SMILES,Rpn11 block,ABHD5 PLIN5 PPI,Rin1 Abl inh,NadD block,XiGFP reactiv
CCOC(=O)CCCc1sc(N)nc1-c1[nH]c(=O)[nH]c1C,-8.4,-17.4,62.6*,-5.3,nt
N#CC(C#N)=C1C=CC=CN1/C(=C\c1ccco1)C(=O)c1ccc(Br)cc1,5.5,91.8*,0.1,-5.0,?
Cc1ccc(/C=C2\SC(N3CCN(C(c4ccccc4)c4ccccc4)CC3)=NC2=O)o1,20.8,10.3,-2.6,59.3*,0.0
CN(c1ccccc1)c1ccc(/C=C/[N+](=O)[O-])cc1,20.1,87.9*,-1.1,12.2,0.6
COc1ccc2c3c([nH]c2c1)[C@H](CO)N(C(=O)c1cccnc1)CC31CCN(C(=O)NC(C)C)CC1,nt,nt,nt,nt,0.5
O=C(C[C@H]1C[C@H]2c3cc(NS(=O)(=O)c4ccc(F)cc4)ccc3O[C@H]2[C@H](CO)O1)NCc1ccc(-c2ccccc2)cc1,nt,nt,nt,nt,-0.1
COc1cccc2c1NC(C(=O)O)C1CC=CC21 (stereo not drawn),-24.4,-4.5,7.6*,30.0,nt
CCc1cc(C(=O)N=Nc2c(O)[nH]c3c(Br)cc(Br)cc23)c2ccccc2n1,4.4,-1.7,-2.9,53.6*,0.0
CCC(=O)N1CC2(CN(C(=O)CN3CCOCC3)C2)c2c([nH]c3cc(OC)ccc23)[C@H]1CO,nt,nt,nt,nt,0.3
O=C(O)C[C@@H]1C=C[C@H](NC(=O)c2ccccc2F)[C@H](CO)O1,nt,nt,nt,nt,-0.4
Fc1cccc(CN2C[C@@H]3N[C@H](C2)C3c2ccc(/C=C/c3ccccc3)cc2)c1 (stereo partly drawn),nt,nt,nt,nt,0.0
Cc1ccc(NC(=S)N=Nc2c(O)n(C)c3ccc(S(=O)(=O)N4CCOCC4)cc23)cc1C,18.1,-4.6,-1.4,31.1*,0.2
Cc1cc(C)n(CC(O)Cn2c(C)c(C)c3ccccc32)n1 (stereo not drawn),44.4*,-6.5,-5.0,-4.2,nt
COCC(=O)Nc1ccc2c(c1)OC[C@@H](C)N(CC1CCCCC1)C[C@@H](C)[C@@H](OC)CN(C)C2=O,nt,nt,nt,nt,-0.3
c1ccc(CCNc2nc(-c3ccccn3)nc3ccccc23)cc1,13.5,7.0,-1.8,11.2,25.5*
COc1ccccc1N1C(=O)S/C(=C\c2cc(C)n(C)c2C)C1=O,8.5,-3.4,-1.3,6.0,0.0
NS(=O)(=O)c1ccc(CNC(=O)/C=C/c2ccco2)cc1,10.1,22.8*,-2.4,4.4,0.0
Cc1ccc(S(=O)(=O)NC(Cc2ccccc2)C(=O)NN)cc1 (stereo not drawn),1.4,-6.1,1.4,3.8,0.4
CCC(=O)N1CCC2(CC1)CN(C(=O)Nc1ccccc1F)[C@@H](CO)c1[nH]c3cc(OC)ccc3c12,nt,nt,nt,nt,0.1
Cc1cccc2cc(/C=C3\N=C(c4ccccc4)OC3=O)c(N3CCOCC3)nc12,40.2*,0.0,-4.3,32.0*,nt
CO[C@H]1CN(C)C(=O)c2cc(NS(=O)(=O)CC(F)(F)F)ccc2OC[C@H](C)N(Cc2cccnc2)C[C@@H]1C,nt,nt,nt,nt,0.2
COc1ccc(C(=O)Oc2ccc3oc(=O)sc3c2)cc1,3.6,23.1*,1.7,-4.2,nt
COc1cccc(CN2CC3(C2)[C@H](c2ccccc2)[C@@H](CO)N3Cc2cccc(OC)c2)c1,nt,nt,nt,nt,0.1
